What was measured:
[1] = Half-life in 4:6 acetone/ 1.0 M HEPES buffer, pH 7.4, 37 degree celsius; assay type: ADME
Method in brief: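 Generation of 4 from the 4-hydroxy compounds followed by ³¹P NMR in 4:6 acetone/1.0 M HEPES, pH 7.4, 37 °C; half-time of phosphoramide mustard release recorded.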

[2] = test system: L1210; assay: In vivo antitumor activity against intraperitoneal murine wild type L1210 Leukemia cells at 170 umol/kg; assay type: functional, Mus musculus
Method in brief: (§1)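 NCI L1210 protocol. Tumor propagated in DBA/2 mice; tests done in B6D2F1 mice, six per group, given 10⁶ L1210 cells ip. One ip dose of drug suspended in 2% (carboxymethyl)cellulose (or vehicle alone) given 24 h later. Survival followed daily for 30 days. %T/C = 100 × treated/control survival time.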

[3] = test system: L1210; assay: In vivo antitumor activity against intraperitoneal murine wild type L1210 Leukemia cells at 340 umol/kg; assay type: functional, Mus musculus; method in brief: as §1
[4] = test system: L1210; assay: In vitro antitumor activity against cyclophosphamide-resistant L1210/CP cells; assay type: functional, Mus musculus
Method in brief: (§2)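 Clonogenic assay on L1210 and P388 leukemia cells, wild-type (/O) and cyclophosphamide-resistant (/CP) lines, with 1-h drug exposure. LC99 is the concentration that cuts colony formation to 1% of control. It comes from linear regression of log survival vs concentration, at least three determinations.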

[5] = test system: L1210; assay: In vitro antitumor activity against wild-type L1210/0 cells; assay type: functional, Mus musculus; method in brief: as §2
[6] = test system: L1210; assay: Resistance factor for LC99 of resistant (L1210/CP) to that of LC99 for wild type (L1210/0).; assay type: functional, Mus musculus
Method in brief: (§3)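 Resistance factor is LC99 in the cyclophosphamide-resistant line divided by LC99 in the matching wild-type line. Each LC99 comes from a clonogenic assay with 1-h drug exposure, by linear regression of log survival vs concentration, at least three determinations.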

[7] = test system: P388; assay: In vitro antitumor activity against cyclophosphamide-resistant P388/CP cells; assay type: functional, Mus musculus; method in brief: as §2
[8] = test system: P388; assay: In vitro antitumor activity against wild-type P388/0 cells; assay type: functional, Mus musculus; method in brief: as §2
[9] = test system: P388; assay: Resistance factor for LC99 of resistant (P388/CP) to that of LC99 for wild type (P388/0).; assay type: functional, Mus musculus; method in brief: as §3
[10] = test system: L1210; assay: In vivo antitumor activity against intraperitoneal murine cyclophosphamide resistant L1210 Leukemia cells at 170 umol/kg; assay type: functional, Mus musculus; method in brief: as §1
[11] = test system: L1210; assay: In vivo antitumor activity against intraperitoneal murine cyclophosphamide resistant L1210 Leukemia cells at 340 umol/kg; assay type: functional, Mus musculus; method in brief: as §1
[12] = test system: L1210; assay: In vivo antitumor activity against intraperitoneal murine cyclophosphamide resistant L1210 Leukemia cells at 510 umol/kg; assay type: functional, Mus musculus; method in brief: as §1
[13] = test system: L1210; assay: In vivo antitumor activity against intraperitoneal murine cyclophosphamide resistant L1210 Leukemia cells at 680 umol/kg; assay type: functional, Mus musculus; method in brief: as §1
[14] = test system: L1210; assay: In vivo antitumor activity against intraperitoneal murine wild type L1210 Leukemia cells at 510 umol/kg; assay type: functional, Mus musculus; method in brief: as §1
[15] = test system: L1210; assay: In vivo antitumor activity against intraperitoneal murine wild type L1210 Leukemia cells at 680 umol/kg; assay type: functional, Mus musculus; method in brief: as §1

Compound	half-life [1] [h]	T/C [2] [%]	T/C [3] [%]	LC99 [4] [µM]	LC99 [5] [µM]	RF [6]	LC99 [7] [µM]	LC99 [8] [µM]	RF [9]	T/C [10] [%]	T/C [11] [%]	T/C [12] [%]	T/C [13] [%]	T/C [14] [%]	T/C [15] [%]
O=[P@]1(N(CCCl)CCCl)N[C@H](OO)C[C@@H](c2ccccc2)O1	2.17	117	144	29	9	3.2	15	6	2.5						
O=P1(N(CCCl)CCCl)NC(OO)CCO1 (stereo not given) [PERFOSFAMIDE]	0.25	140	171	140	8	17	60	6	10	115	110				
O=[P@]1(N(CCCl)CCCl)N[C@H](OO)C[C@@H](c2ccncc2)O1	1.83	130	150	57	53	1.1	23	44	0.5	119	131	138	150	160	190
O=[P@]1(N(CCCl)CCCl)N[C@H](OO)C[C@@H](CCc2ccccc2)O1	> 8.33		106	9	13	0.7	5	10	0.5						
C[C@@H]1C[C@@H](OO)N[P@](=O)(N(CCCl)CCCl)O1	> 8.33		138	180	39	4.6	69	26	2.7						
O=[P@]1(N(CCCl)CCCl)N[C@H](OO)C[C@@H](c2cccnc2)O1	1.75			56	36	1.6	34	33	1						
O=[N+]([O-])c1ccc([C@@H]2C[C@@H](OO)N[P@](=O)(N(CCCl)CCCl)O2)cc1	3.17		163	8	8	1	3	7	0.4					185	205
Cc1ccc([C@@H]2C[C@@H](OO)N[P@](=O)(N(CCCl)CCCl)O2)cc1	4		150	6	5	1.2	3	3	1					175	175
O=[P@@]1(N(CCCl)CCCl)N[C@H](OO)C[C@@H](c2ccccc2)O1	1.53			26	20	1.3	21	16	1.3						
O=P1(N(CCCl)CCCl)NCCCO1 (stereo not given) [CYCLOPHOSPHAMIDE ANHYDROUS]		150								105	95	110		208	
O=[P@]1(N(CCCl)CCCl)N[C@H](OO)C[C@@H](c2ccc(F)cc2)O1	3.42		163	8	7	1.2	5	6	1.2					188	
CC(C)[C@@H]1C[C@@H](OO)N[P@](=O)(N(CCCl)CCCl)O1	> 8.33			86	110	1		61	0.7						
